Bioassay records: PubChem BioAssay, several laboratories
NPY-Y2 antag = NPY-Y2 receptor antagonists, primary screen, cell-based; AID 793, 2007; Neuropeptide Y receptor type 2 (Homo sapiens), P49146; 0.99% of 140,000 active; inhibition, % at 2.7 µM; NPY-Y2 expressing cells, antagonist mode; in the data active = inhibition above about 17%;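 note: 0% = vehicle with agonist challenge and 100% = reference antagonist with challenge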
Target sequence (P49146 whole entry, looked up): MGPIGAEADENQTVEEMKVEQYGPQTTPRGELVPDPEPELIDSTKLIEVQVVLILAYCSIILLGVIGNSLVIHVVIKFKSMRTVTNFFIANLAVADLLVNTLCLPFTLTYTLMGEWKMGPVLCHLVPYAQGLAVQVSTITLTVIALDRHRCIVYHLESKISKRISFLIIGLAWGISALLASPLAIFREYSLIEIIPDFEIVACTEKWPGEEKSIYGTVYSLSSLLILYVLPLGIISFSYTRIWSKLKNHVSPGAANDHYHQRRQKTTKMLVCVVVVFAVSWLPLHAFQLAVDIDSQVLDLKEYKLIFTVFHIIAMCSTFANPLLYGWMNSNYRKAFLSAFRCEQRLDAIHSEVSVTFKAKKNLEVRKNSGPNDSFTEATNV
MT stabilizer = microtubule stabilizers in HeLa cells, primary screen, imaging, high-content imaging; 0.83% of 200,000 active; HeLa tubulin immunostaining HCS, 24 h; share of cells brighter than vehicle mean+2SD; % tubulin-high responders, % at 10 µM; AID 2205, 2009;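 active = plate Z-score above 3 for both tubulin-high and condensed-nucleus cell shares, with cell loss under 80%, at 10 µM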;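 note: anti alpha tubulin signal scored within the nucleus-defined area of each cell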
b-catenin transl = modulators of beta-catenin nuclear translocation, primary screen, imaging, HeLa cells, immunofluorescence, high-content; nuclear translocation activity, % at 5 µM; 0.3% of 190,000 active; AID 1665, 2009;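 active = nuclear translocation activity above 50% at 5 µM, with a well cell count of 50 or more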;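 note: per-cell ratio of nuclear to cytoplasmic median beta-catenin stain intensity; plate controls were DMSO negative control for no effect and GSK-3 inhibitor IX positive control for full effect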
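Assay system: human HeLa cells, native beta-catenin; doses: 5 µM primary, 0.02–20 µM confirmation; incubation: compound treatment 24 h, 37°C, 5% CO2; technique: fluorescence imaging of beta-catenin antibody stain plus DAPI; measure: % activation, nuclear-to-cytoplasmic median beta-catenin signal ratio per cell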
NPY2 pot ag = NPY-Y2 potentiators or agonists, primary screen, cell-based; Neuropeptide Y receptor type 2 (Homo sapiens), P49146; cells expressing NPY-Y2, potentiator/agonist read-out; activation, % at 3.6 µM; 0.45% of 220,000 active; AID 1359, 2008; in the data active = activation above about 27%;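 note: cells stimulated with NPY near EC25 plus isoproterenol at EC100; 0% = vehicle plus submaximal agonist and 100% = vehicle plus saturating agonist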
NPY Y1 blocker = NPY-Y1 receptor antagonists, primary screen, cell-based. 1% of 200,000 active. AID 1040, 2008. HEK293-CNG Y1 cells, membrane potential fluorescence; NPY at EC95, then isoproterenol. inhibition, % at 3.6 µM;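 active = inhibition above the campaign mean inhibition of all tested compounds plus 3 SD, cut at about 20% in these data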;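 note: 0% = DMSO wells given NPY plus isoproterenol and 100% = isoproterenol alone without NPY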
Target sequence (P25929 whole entry, looked up): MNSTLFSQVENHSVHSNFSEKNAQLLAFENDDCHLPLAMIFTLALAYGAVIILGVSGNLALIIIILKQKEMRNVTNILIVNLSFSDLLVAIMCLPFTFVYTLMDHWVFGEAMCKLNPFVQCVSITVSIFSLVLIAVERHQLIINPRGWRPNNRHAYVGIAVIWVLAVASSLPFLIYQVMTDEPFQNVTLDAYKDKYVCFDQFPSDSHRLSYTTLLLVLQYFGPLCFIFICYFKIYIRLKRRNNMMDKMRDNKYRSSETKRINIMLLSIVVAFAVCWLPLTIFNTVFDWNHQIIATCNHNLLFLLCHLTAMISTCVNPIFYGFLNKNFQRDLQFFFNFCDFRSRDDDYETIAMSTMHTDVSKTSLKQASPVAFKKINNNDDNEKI
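System: HEK293 cells with Y1 receptor plus CNG channel / Probe or stimulus: NPY 25 nM then isoproterenol 1 µM plus Ro 20-1724 25 µM / Compound: one concentration, 3.6 µM, in 0.4% DMSO / Schedule: compound incubation 1 h at room temperature, readout 45 min post-stimulation / Measured by: membrane potential fluorescence / Read-out: % inhibition of NPY effect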
NPY-Y1 PAM-ag = NPY-Y1 receptor potentiators or agonists, primary screen, cell-based. 0.37% of 220,000 active. AID 1304, 2008. NPY-Y1 expressing cells, potentiator/agonist activation. activation, % at 3.6 µM; in the data active = activation above about 33%, passing the limit was not always enough;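 note: cells stimulated with NPY at EC10 then isoproterenol at EC100; 0% = low agonist plus stimulus and 100% = saturating agonist plus stimulus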
NPY-Y2 confirm = NPY-Y2 potentiators or agonists, confirmation, cell-based | shares compounds with NPY2 pot ag | cell-based NPY-Y2 potentiator/agonist assay | activation, % at 3.6 µM | 20% of 450 active | AID 1539, 2009; in the data active = activation above about 33%
NPY-Y1 potentiator = NPY-Y1 potentiators or agonists, counter-screen for NPY-Y2 potentiator project, cell-based, fluorescence | shares compounds with NPY2 pot ag | Y1 HEK293-CNG cells, membrane potential fluorescence | activation, % at 3.6 µM | 20% of 450 active | AID 1651, 2009; in the data active = activation above about 45%;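 note: cells stimulated with submaximal NPY then isoproterenol with phosphodiesterase inhibitor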
NPY-Y1 agonist 2 = NPY-Y1 direct agonists, selectivity assay for NPY-Y2 potentiator project, cell-based, fluorescence; shares compounds with NPY2 pot ag; 37% of 450 active; AID 1702, 2009; HEK293 Y1-CNGC, membrane potential fluorescence, agonism; activation, % at 3.6 µM;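 active = activation above the mean of DMSO-only control wells plus 3 SD, cut at about 18% in these data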;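 note: cells stimulated with 1 µM isoproterenol plus the PDE inhibitor Ro 20-1724; 0% = isoproterenol with DMSO and no NPY and 100% = 40 nM NPY; Y1 agonists lower the membrane potential dye signal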
CNGC inh = CNGC cAMP sensor activity inhibitors, counter-screen for NPY-Y2 potentiator project, cell-based, HEK293-CNG parental, membrane potential fluorescence | shares compounds with NPY2 pot ag | isoproterenol cAMP | inhibition, % at 3.6 µM | 32% of 450 active | AID 1703, 2009;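 active = inhibition above the control-well mean plus 3 SD of those wells, cut at about 22% in these data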;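 note: 0% = DMSO with isoproterenol and 100% = DMSO without isoproterenol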
NPY-Y2 ag 2 = NPY-Y2 direct agonists, counter-screen for NPY-Y2 potentiator project, cell-based, fluorescence. shares compounds with NPY2 pot ag. HEK293 Y2/CNGC cells, membrane potential fluorescence, agonist mode. activation, % at 3.6 µM. 56% of 450 active. AID 1710, 2009;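 active = activation above the mean of solvent-only control wells plus 3 SD, cut at about 10% in these data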;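 note: cells stimulated by isoproterenol with no NPY added so direct agonism is tested; 0% = DMSO with isoproterenol alone and 100% = NPY at EC100 plus isoproterenol; agonism lowers probe fluorescence through less cAMP and CNG channel opening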
Numbers without * were called inactive; x = not tested or not shown. A selection: hits, their analogues and other compounds. The true share with any hit is near 2.6%.

SMILES | NPY-Y2 antag | MT stabilizer | b-catenin transl | NPY2 pot ag | NPY Y1 blocker | NPY-Y1 PAM-ag | NPY-Y2 confirm | NPY-Y1 potentiator | NPY-Y1 agonist 2 | CNGC inh | NPY-Y2 ag 2
CC(C)COC(=O)Nc1nnc(SCc2ccccc2F)s1 | 6 | 2 | 1 | 11 | 1 | -6 | x | x | x | x | x
Cc1nc(NCCCn2ccnc2)c2ccccc2n1 | 2 | 2 | -2 | 1 | 0 | 13 | x | x | x | x | x
CN(Cc1ccccc1)C(=O)COC(=O)c1cc(NS(=O)(=O)c2cccs2)ccc1O | x | 11 | -5 | 35* | -7 | 25 | 7 | -10 | -14 | -1 | -4
O=C1c2ccccc2-c2onc3ccc(NCCCn4ccnc4)c1c23 | 34* | 4 | 14 | 38* | 9 | 38 | -3 | -6 | -11 | -10 | 3
CC(=O)OCC1O[C@@H](O[C@@H]2C[C@H]3C(C)(C)[C@H](OC(C)=O)CC[C@]3(C)[C@H]3CC[C@]45C[C@]4(CC[C@H]5[C@@H](C)C[C@@H](O)[C@H](O)C(C)(C)O)[C@@]32C)[C@H](O)[C@@H](O)[C@@H]1O (some centres undefined) | 0 | 10 | x | 35* | -10 | 31 | 32 | 31 | 39* | 26* | 35*
Cc1ccc(-n2ncc3c(=O)[nH]c(SCC(=O)N4CCOCC4)nc32)cc1 | -1 | 6 | -1 | 16 | 3 | -9 | x | x | x | x | x
O=c1c2ccccc2nc2n1CCC2O (centres undefined) | x | 0 | 4 | -8 | -1 | 3 | x | x | x | x | x
CCOC(=O)c1ccc(NC2OC(=O)c3ccccc32)cc1 (centres undefined) | 3 | 4 | 1 | 12 | -1 | -5 | x | x | x | x | x
CCOC(=O)N1CCN(C(=O)C2CCC(C(=O)N3CCN(C(=O)OCC)CC3)CC2)CC1 (centres undefined) | 0 | 4 | x | -5 | 3 | -11 | x | x | x | x | x
Cn1ncc(N=Cc2ccc([N+](=O)[O-])cc2)c1C(=O)N1CCOCC1 | 3 | 1 | -1 | 0 | 0 | -7 | x | x | x | x | x
Cc1nc2ncccn2c1-c1csc(Nc2ccc(O)cc2)n1 | x | 4 | 12 | -4 | -1 | -11 | x | x | x | x | x
Cc1ccc(NC(=O)Nc2cccc([N+](=O)[O-])c2)cc1F | -3 | 5 | 0 | 32* | -3 | 31 | 21 | 24 | 15 | 18 | 17*
Cc1ccc(/C=N/NC(=O)CSc2nc3ccccc3c(=O)n2-c2ccccc2)s1 | 0 | 9 | 0 | 2 | -7 | 20 | x | x | x | x | x
Oc1ccccc1N=Nc1nc(-c2ccccc2)c(-c2ccccc2)[nH]1 | -9 | 4 | 4 | 45* | -2 | 48 | 57* | 69* | 64* | 61* | 63*
Cc1cc(C)n(-c2ccc(C(=O)Nc3ccc(S(=O)(=O)NCc4ccco4)cc3)cc2)n1 | 1 | 4 | -2 | 38* | -2 | 6 | -2 | -41 | -26 | -6 | -9
Cn1cnnc1SCC(=O)Nc1ccc(Cl)c(S(=O)(=O)N2CCOCC2)c1 | x | 4 | -2 | 9 | 11 | -17 | x | x | x | x | x
O=C(Nc1cccc(Cl)c1)ON=C1c2ccccc2-c2ccccc21 | 12 | 2 | 4 | -17 | 4 | -33 | x | x | x | x | x
CC(=O)Cc1nsc(NC(=O)c2ccc(-c3ccc(Cl)cc3Cl)o2)n1 | 0 | 3 | x | -21 | -2 | -12 | x | x | x | x | x
CC1CCCN(C(=O)c2ccc3c(c2NCCO)C(=O)c2ccccc2C3=O)C1 (centres undefined) | -9 | 1 | 1 | 31* | -8 | 29 | 46* | 62* | 38* | 31* | 42*
COc1cc(NC(=O)c2cc3ccccc3cc2O)c(OC)cc1Cl | x | x | -1 | 58* | x | 31 | 21 | -8 | -13 | 4 | 12*
Cc1ccc(NC(=O)C(=O)NCCCN2CCOCC2)c(C)c1 | x | x | -1 | -9 | x | -11 | x | x | x | x | x
CC(=O)c1ccc(N2CCN(C(=S)Nc3ccc(Oc4ccccc4)cc3)CC2)cc1 | x | 4 | -4 | 39* | -1 | 12 | 1 | -20 | -9 | -4 | 11*
Cc1ccn2c(Nc3ccccc3)c(-c3ccccn3)nc2c1 | x | 5 | 2 | -4 | 11 | 0 | x | x | x | x | x
Cc1cc(C)n(-c2ncc3c(n2)N(CCO)CCOC3=O)n1 | x | x | -1 | 73* | x | 27 | -3 | 4 | 1 | 0 | 1
CC(=O)Oc1ccc2oc(=O)c3c(c2c1)CCCN3C(=O)CN1CCOCC1 | x | 3 | x | -7 | -1 | 10 | x | x | x | x | x
SMILES | NPY-Y2 antag | MT stabilizer | b-catenin transl | NPY2 pot ag | NPY Y1 blocker | NPY-Y1 PAM-ag | NPY-Y2 confirm | NPY-Y1 potentiator | NPY-Y1 agonist 2 | CNGC inh | NPY-Y2 ag 2
Cc1ccc(Cl)cc1NC(=O)c1cc2ccccc2cc1O | x | x | -2 | 45* | x | 37 | 8 | 15 | -5 | 20 | 19*
CC(=O)SCCC(=O)Nc1ccccc1 | -7 | 3 | 0 | 44* | -16 | 26 | 32 | 41 | 52* | 37* | 47*
CC1(C)CN=C(N(Cc2ccccc2)C(=O)Nc2ccccc2)S1 | 1 | 3 | 3 | -10 | 10 | 11 | x | x | x | x | x
O=C(O)CCCCCNC(=O)CCn1cnc2ccccc2c1=O | -2 | 5 | 0 | -4 | -3 | 2 | x | x | x | x | x
C[N+](C)(C)CCN1C(=O)CSC1=O | x | x | 0 | 82* | x | 27 | -3 | -1 | -2 | 1 | 2
CCCCNS(=O)(=O)c1ccc(NC(=O)C(Sc2ccccc2)c2ccccc2)cc1 (centres undefined) | -4 | 2 | -3 | 29* | -2 | 17 | 19 | 29 | 20* | 25* | 25*
CC(=O)c1c(C)[nH]c(C(=O)OCc2ccccc2F)c1C | x | 5 | -1 | 29* | -2 | 9 | 13 | 17 | 16 | 27* | 25*
CCO[C@H]1OC(C(=O)O)=C[C@@H](c2ccc3c(c2)OCO3)[C@@H]1CCCO | x | 1 | 1 | -5 | -1 | 4 | x | x | x | x | x
Cc1cc2ccccn2c1C(=O)c1ccc([N+](=O)[O-])o1 | x | 6 | -3 | -14 | -1 | 0 | x | x | x | x | x
